Experimental data reported in ChEMBL document CHEMBL1147237, “Two new epimeric pairs of acetogenins bearing a carbonyl group from Annona cherimolia seeds” (J Nat Prod, 2003).
≈ marks a conversion by molar mass, not a printed value.

Tests used:
[1] = (§1) Toxicity in brine shrimp larvae; assay type: organism-based; conditions: artemia, in vivo
A549 = test: Cytotoxicity against human A549 cells after 7 days by MTT assay; assay type: functional; conditions: A549, 168 h, read-out: LD50 (the source's name)
Summary of the method: (§2)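 Seven-day in vitro MTT cytotoxicity assay run by a cancer-center cell culture laboratory under standard protocols, using A-549 (human lung carcinoma), MCF-7 (human breast carcinoma), HT-29 (human colon adenocarcinoma), A-498 (human kidney carcinoma) and PC-3 (human prostate) cells. Isolated compounds were tested.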

MCF7 = test: Cytotoxicity against human MCF7 cells after 7 days by MTT assay; assay type: functional; conditions: MCF7, 168 h, read-out: LD50 (the source's name); summary of the method: as §2
HT-29 = test: Cytotoxicity against human HT-29 cells after 7 days by MTT assay; assay type: functional; conditions: HT-29, 168 h, read-out: LD50 (the source's name); summary of the method: as §2
A498 = test: Cytotoxicity against human A498 cells after 7 days by MTT assay; assay type: functional; conditions: A498, 168 h, read-out: LD50 (the source's name); summary of the method: as §2
PC-3 = test: Cytotoxicity against human PC3 cells after 7 days by MTT assay; assay type: functional; conditions: PC-3, 168 h, read-out: LD50 (the source's name); summary of the method: as §2
MIA PaCa-2 = test: Cytotoxicity against human MIAPaCa2 cells after 7 days by MTT assay; assay type: functional; conditions: MIA PaCa-2, 168 h, read-out: LD50 (the source's name)
Artemia = test: as §1; assay type: organism-based; conditions: in vivo

Q: What does the source list for `CCCCCCCCCCCC[C@@H](O)[C@H]1CC[C@H]([C@H](O)CCCC(=O)CCCCCCCCC2=CC(C)(O)OC2=O)O1` (mixture of isomers)?
A: LC50 [1]: 0.375 µg/mL; CC50 (A549): 1.26 µg/mL; CC50 (MCF7): 0.303 µg/mL; CC50 (HT-29): 0.193 µg/mL; CC50 (A498): 0.93 µg/mL; CC50 (PC-3): 0.198 µg/mL; CC50 (MIA PaCa-2): 0.00312 µg/mL

Q: For `CCCCCCCCCCCC[C@@H](O)[C@H]1CC[C@H]([C@H](O)CCCC(=O)CCCCCC[C@@H](O)CC2=CC(C)(O)OC2=O)O1` (mixture of isomers) [ANNOMOLON B/34-EPI-ANNOMOLON B], which LC50 (Artemia) is on record?
A: 7 ×10⁻² ug/ml

Q: And the CC50 (A549)?
A: 1.37 µg/mL

Q: And the CC50 (MCF7)?
A: 0.047 µg/mL

Q: What about the CC50 (HT-29) of the same compound?
A: 0.0719 µg/mL

Q: What about the CC50 (A498) of the same compound?
A: 0.377 µg/mL

Q: What about the CC50 (PC-3) of the same compound?
A: 0.0553 µg/mL

Q: What about the CC50 (MIA PaCa-2) of the same compound?
A: 0.00748 µg/mL

Q: Which results are given for `COc1cccc2c1C(=O)c1c(O)c3c(c(O)c1C2=O)C[C@@](O)(C(=O)CO)C[C@@H]3O[C@H]1C[C@H](N)[C@H](O)[C@H](C)O1` [DOXORUBICIN]?
A: CC50 (A549): 0.00113 µg/mL (≈ 0.00208 µM); CC50 (MCF7): 0.0182 µg/mL (≈ 0.0335 µM); CC50 (HT-29): 0.0128 µg/mL (≈ 0.0235 µM); CC50 (A498): 0.00226 µg/mL (≈ 0.00416 µM); CC50 (PC-3): 0.0502 µg/mL (≈ 0.0924 µM); CC50 (MIA PaCa-2): 0.00262 µg/mL (≈ 0.00482 µM)
